Reference: ChEMBL document CHEMBL3860041, “Synthesis, biological evaluation and molecular modeling study of some new methoxylated 2-benzylthio-quinazoline-4(3H)-ones as nonclassical antifolates” (Bioorg Med Chem Lett, 2016)

Key:
Dihydrofolate reductase = biological target: T1, Dihydrofolate reductase (Bos taurus, UniProt P00376); assay: Inhibition of bovine liver DHFR preincubated for 2 mins followed by addition of FH2 as substrate and NADPH
T1 sequence (P00376 whole entry): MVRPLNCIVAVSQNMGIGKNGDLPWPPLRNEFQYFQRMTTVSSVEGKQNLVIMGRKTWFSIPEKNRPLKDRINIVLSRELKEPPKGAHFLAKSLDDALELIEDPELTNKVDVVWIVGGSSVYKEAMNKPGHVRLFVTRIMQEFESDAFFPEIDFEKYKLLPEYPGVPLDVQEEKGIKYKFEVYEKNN

[1] = Growth inhibition of human HL-60(TB) cells at 10 uM after 48 hrs by SRB assay relative to control; format: functional; conditions: HL-60, 48 h, read-out: GI
In short: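 NCI disease-oriented human tumour cell line screen: primary single-dose assay at 10 μM across the full 60-cell-line panel spanning nine tumour subpanels.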

[2] = Growth inhibition of human K562 cells at 10 uM after 48 hrs by SRB assay relative to control; format: functional; conditions: K562, 48 h, read-out: GI
In short: (§1)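 NCI 60-cell-line panel, nine tumor subpanels; compounds tested at a single dose of 10 μM in the primary screen.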

[3] = Growth inhibition of human MOLT4 cells at 10 uM after 48 hrs by SRB assay relative to control; format: functional; conditions: MOLT-4, 48 h, read-out: GI; in short: as §1
[4] = Growth inhibition of human NCI-H23 cells at 10 uM after 48 hrs by SRB assay relative to control; format: functional; conditions: NCI-H23, 48 h, read-out: GI; in short: as §1
[5] = Growth inhibition of human NCI-322M cells at 10 uM after 48 hrs by SRB assay relative to control; format: functional; conditions: read-out: GI; in short: as §1
[6] = Growth inhibition of human NCI-H522 cells at 10 uM after 48 hrs by SRB assay relative to control; format: functional; conditions: NCI-H522, 48 h, read-out: GI; in short: as §1
[7] = Growth inhibition of human COLO205 cells at 10 uM after 48 hrs by SRB assay relative to control; format: functional; conditions: COLO 205, 48 h, read-out: GI; in short: as §1
[8] = Growth inhibition of human SF268 cells at 10 uM after 48 hrs by SRB assay relative to control; format: functional; conditions: SF-268, 48 h, read-out: GI; in short: as §1
[9] = Growth inhibition of human SF295 cells at 10 uM after 48 hrs by SRB assay relative to control; format: functional; conditions: SF-295, 48 h, read-out: GI; in short: as §1
[10] = Growth inhibition of human SF539 cells at 10 uM after 48 hrs by SRB assay relative to control; format: functional; conditions: SF-539, 48 h, read-out: GI; in short: as §1
[11] = Growth inhibition of human U251 cells at 10 uM after 48 hrs by SRB assay relative to control; format: functional; conditions: U-251, 48 h, read-out: GI
In short: (§2)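 Primary screen across the full NCI 60 human tumour cell line panel, which covers nine tumour subpanels. A single dose of 10 μM was applied to each line, and growth was recorded for each cell line.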

[12] = Growth inhibition of human LOXIMVI cells at 10 uM after 48 hrs by SRB assay relative to control; format: functional; conditions: LOX IMVI, read-out: GI; in short: as §1
[13] = Growth inhibition of human SK-MEL-5 cells at 10 uM after 48 hrs by SRB assay relative to control; format: functional; conditions: SK-MEL-5, 48 h, read-out: GI; in short: as §2
[14] = Growth inhibition of human UACC62 cells at 10 uM after 48 hrs by SRB assay relative to control; format: functional; conditions: UACC-62, 48 h, read-out: GI; in short: as §2
[15] = Growth inhibition of human OVCAR3 cells at 10 uM after 48 hrs by SRB assay relative to control; format: functional; conditions: OVCAR-3, 48 h, read-out: GI; in short: as §1
[16] = Growth inhibition of human OVCAR4 cells at 10 uM after 48 hrs by SRB assay relative to control; format: functional; conditions: OVCAR-4, 48 h, read-out: GI; in short: as §1
[17] = Growth inhibition of human OVCAR8 cells at 10 uM after 48 hrs by SRB assay relative to control; format: functional; conditions: OVCAR-8, 48 h, read-out: GI; in short: as §1
[18] = Growth inhibition of human NCI/ADR-RES cells at 10 uM after 48 hrs by SRB assay relative to control; format: functional; conditions: read-out: GI; in short: as §1
[19] = Growth inhibition of human SKOV3 cells at 10 uM after 48 hrs by SRB assay relative to control; format: functional; conditions: SK-OV-3, 48 h, read-out: GI; in short: as §2
[20] = Growth inhibition of human RXF393 cells at 10 uM after 48 hrs by SRB assay relative to control; format: functional; conditions: RXF 393, 48 h, read-out: GI; in short: as §1
[21] = Growth inhibition of human MCF7 cells at 10 uM after 48 hrs by SRB assay relative to control; format: functional; conditions: MCF7, 48 h, read-out: GI; in short: as §1
[22] = Growth inhibition of human MDA-MB-231 cells at 10 uM after 48 hrs by SRB assay relative to control; format: functional; conditions: MDA-MB-231, 48 h, read-out: GI; in short: as §1
[23] = Growth inhibition of human Hs 578T cells at 10 uM after 48 hrs by SRB assay relative to control; format: functional; conditions: read-out: GI; in short: as §1
[24] = Growth inhibition of human T47D cells at 10 uM after 48 hrs by SRB assay relative to control; format: functional; conditions: read-out: GI; in short: as §2
Cancer cell lines [25] = assay: Potency index, ratio of 5-fluorouracil GI50 to compound GI50 for human breast cancer cells; format: functional
In short: (§3)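 GI50 for each cell line came from NCI panel testing over a 5-log dose range, with 5-fluorouracil tested alongside as the reference drug. The index relates the 5-fluorouracil GI50 to the compound GI50 within each tumour subpanel.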

Cancer cell lines [26] = assay: Potency index, ratio of 5-fluorouracil GI50 to compound GI50 for human prostate cancer cells; format: functional; in short: as §3
Cancer cell lines [27] = assay: Potency index, ratio of 5-fluorouracil GI50 to compound GI50 for human ovarian cancer cells; format: functional; in short: as §3
Cancer cell lines [28] = assay: Potency index, ratio of 5-fluorouracil GI50 to compound GI50 for human colon cancer cells; format: functional; in short: as §3
Leukemia cell = assay: Potency index, ratio of 5-fluorouracil GI50 to compound GI50 for human leukemia cells; format: functional; in short: as §3
[29] = Growth inhibition of human leukemia cells after 48 hrs by SRB assay; format: functional; conditions: Leukemia cell
In short: (§4)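 Follow-up NCI panel testing over a 5-log dose range for each cell line. GI50, TGI and LC50 were monitored, with 5-fluorouracil run as the positive control. Values are grouped by tumour subpanel.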

[30] = Growth inhibition of human non-small cell lung cancer cells after 48 hrs by SRB assay; format: functional; conditions: Cancer cell lines; in short: as §4
[31] = Growth inhibition of human renal cancer cells after 48 hrs by SRB assay; format: functional; conditions: Cancer cell lines; in short: as §4
[32] = Growth inhibition of human prostate cancer cells after 48 hrs by SRB assay; format: functional; conditions: Cancer cell lines; in short: as §4
[33] = Growth inhibition of human breast cancer cells after 48 hrs by SRB assay; format: functional; conditions: Cancer cell lines; in short: as §4

COc1ccc(-n2c(SCc3cc(OC)c(OC)c(OC)c3)nc3ccc(C)cc3c2=O)cc1
IC50 (Dihydrofolate reductase): 10 µM
inhibition of growth at 10 µM [1]: 68.9%
inhibition of growth at 10 µM [2]: 83.1%
inhibition of growth at 10 µM [3]: 44%
inhibition of growth at 10 µM [4]: 30.1%
inhibition of growth at 10 µM [5]: 19.7%
inhibition of growth at 10 µM [6]: 60.7%
inhibition of growth at 10 µM [7]: 67.3%
inhibition of growth at 10 µM [8]: 19.4%
inhibition of growth at 10 µM [9]: 48.6%
inhibition of growth at 10 µM [10]: 22.3%
inhibition of growth at 10 µM [11]: 30.9%
inhibition of growth at 10 µM [12]: 37%
inhibition of growth at 10 µM [13]: 45.2%
inhibition of growth at 10 µM [14]: 43.3%
inhibition of growth at 10 µM [15]: 40.1%
inhibition of growth at 10 µM [16]: 32.8%
inhibition of growth at 10 µM [17]: 15.8%
inhibition of growth at 10 µM [18]: 54.2%
inhibition of growth at 10 µM [19]: 26.3%
inhibition of growth at 10 µM [20]: 47.2%
inhibition of growth at 10 µM [21]: 75.2%
inhibition of growth at 10 µM [22]: 40.3%
inhibition of growth at 10 µM [23]: 22.3%
inhibition of growth at 10 µM [24]: 32.2%
RatioGI50 (Cancer cell lines [25]): 2 - 10
RatioGI50 (Cancer cell lines [26]): 2 - 10
RatioGI50 (Cancer cell lines [27]): 2 - 10
RatioGI50 (Cancer cell lines [28]): 2 - 10
RatioGI50 (Leukemia cell): 2 - 10
GI50 [29]: 3.4 µM
TGI [29]: 90.2 µM
CC50 ([29]; read-out: LC50 (the source's name)): > 100 µM
GI50 [30]: 34.5 µM
LC50 (concentration killing 50% of cells) [30]: > 100 µM
TGI [30]: > 100 µM
GI50 [31]: 39.7 µM
LC50 [31]: > 100 µM
TGI [31]: 88.1 µM
GI50 [32]: 52.8 µM
LC50 (concentration killing 50% of cells) [32]: > 100 µM
TGI [32]: > 100 µM
GI50 [33]: 5.3 µM
LC50 [33]: > 100 µM
TGI [33]: 91.4 µM
